Results as given in ChEMBL document CHEMBL4138048, “Synthesis of substituted 2H-benzo[e]indazole-9-carboxylate as a potent antihyperglycemic agent that may act through IRS-1, Akt and GSK-3β pathways” (Medchemcomm, 2017).
Active and inactive are the calls of the source. The rule behind the calls is not given here.

Key:
[1] = system: Mus musculus; assay: Antihyperglycemic activity in db/db mouse assessed as improvement on glucose tolerance by measuring blood glucose AUC level at 3 to 30 mg/kg, po qd for 10 days by oral glucose tolerance test; type: functional, organism-based
Summary of the method: (§1)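 db/db mice dosed orally once daily for 15 consecutive days at 3, 10 or 30 mg/kg, with vehicle controls and pioglitazone at 10 mg/kg. Oral glucose tolerance tests on day 10 and day 15. Overall improvement in glucose tolerance calculated against vehicle control. Mean % change in 5 animals per group.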

[2] = system: Mus musculus; assay: Toxicity in db/db mouse assessed as effect on food intake level at 3 to 30 mg/kg, po qd for 15 days by oral glucose tolerance test; type: organism-based; details: in vivo, 360 h
[3] = system: Mus musculus; assay: Antihyperglycemic activity in db/db mouse assessed as improvement on glucose tolerance by measuring blood glucose AUC level at 10 mg/kg, po qd for 10 days by oral glucose tolerance test; type: functional; summary of the method: as §1
[4] = system: L6; assay: Stimulation of [3H]2-deoxyglucose uptake in rat L6 cells at 2.5 uM incubated for 16 hrs by scintillation counting method; type: functional, cell-based
Summary of the method: (§2)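 L6 myotubes incubated with the compound […]; insulin at 100 nM for 20 min served as the positive control. Uptake of ³H-2-deoxyglucose measured and expressed as fold stimulation relative to the control condition.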

[5] = system: Mus musculus; assay: Antihyperglycemic activity in db/db mouse assessed as reduction in triglyceride level at 30 mg/kg, po qd for 15 days; type: functional; set-up: scale not given: the % may be the effect or the level left
Summary of the method: (§3)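 db/db mice given 3, 10 or 30 mg/kg orally once a day for 15 consecutive days, alongside vehicle controls. Serum triglyceride, total cholesterol, HDL-C and insulin measured, along with fasting blood glucose. Expressed as mean % change in 5 animals per group versus control.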

[6] = molecular target: T1, Tyrosine-protein phosphatase non-receptor type 1 (Rattus norvegicus) (UniProt P20417); assay: Inhibition of PTP1B in rat L6 cells assessed as increase in insulin-stimulated GSK3beta Ser9 phosphorylation at 10 to 25 uM pre-incubated for 16 hrs before insulin stimulation for 10 mins by Western blot method; type: cell-based
T1 sequence (whole entry): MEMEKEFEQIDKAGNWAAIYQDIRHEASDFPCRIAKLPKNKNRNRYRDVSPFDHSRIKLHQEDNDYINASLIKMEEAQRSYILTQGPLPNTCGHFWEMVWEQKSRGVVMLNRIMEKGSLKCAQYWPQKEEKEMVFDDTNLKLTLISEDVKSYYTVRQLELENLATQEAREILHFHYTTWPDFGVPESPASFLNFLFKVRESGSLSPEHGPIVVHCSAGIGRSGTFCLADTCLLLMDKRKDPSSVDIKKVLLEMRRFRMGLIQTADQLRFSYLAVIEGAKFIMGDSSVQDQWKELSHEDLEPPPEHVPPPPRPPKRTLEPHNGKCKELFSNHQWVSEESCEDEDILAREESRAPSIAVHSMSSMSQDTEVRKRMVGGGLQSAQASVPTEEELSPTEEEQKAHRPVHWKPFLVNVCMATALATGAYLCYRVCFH
Summary of the method: (§4)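 L6 myotubes treated for 16 h with the compound at the indicated concentrations, then stimulated with insulin (100 nM) for 10 min. Cells lysed and analysed by western blot. Densitometry of p-IRS-1, p-AKT and p-GSK, each relative to its total form. Compared with control and with insulin-treated control.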

[7] = system: L6; assay: Stimulation of [3H]2-deoxyglucose uptake in rat L6 cells at 10 uM incubated for 16 hrs by scintillation counting method relative to untreated control; type: functional; summary of the method: as §2
[8] = system: Mus musculus; assay: Antihyperglycemic activity in db/db mouse assessed as reduction in serum insulin level at 3 to 30 mg/kg, po qd for 15 days; type: functional, organism-based; summary of the method: as §3
[9] = system: Mus musculus; assay: Antihyperglycemic activity in db/db mouse assessed as reduction in blood glucose level at 30 mg/kg, po qd and measured on day 7 by oral glucose tolerance test; type: functional, organism-based
Summary of the method: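 Type 2 diabetic db/db mice dosed orally once a day for 15 days at 3, 10 or 30 mg/kg, with pioglitazone at 10 mg/kg as standard. Blood glucose measured daily and profile compared with vehicle-treated animals. Mean % change in 5 animals per group.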

[10] = molecular target: T2, Tyrosine-protein phosphatase non-receptor type 1 (Homo sapiens) (UniProt P18031); assay: Inhibition of human recombinant PTP1B using IR5 insulin receptor-beta (1142 to 1153 residues, pY1146) substrate BY Malachite green dye based assay
T2 sequence (whole entry): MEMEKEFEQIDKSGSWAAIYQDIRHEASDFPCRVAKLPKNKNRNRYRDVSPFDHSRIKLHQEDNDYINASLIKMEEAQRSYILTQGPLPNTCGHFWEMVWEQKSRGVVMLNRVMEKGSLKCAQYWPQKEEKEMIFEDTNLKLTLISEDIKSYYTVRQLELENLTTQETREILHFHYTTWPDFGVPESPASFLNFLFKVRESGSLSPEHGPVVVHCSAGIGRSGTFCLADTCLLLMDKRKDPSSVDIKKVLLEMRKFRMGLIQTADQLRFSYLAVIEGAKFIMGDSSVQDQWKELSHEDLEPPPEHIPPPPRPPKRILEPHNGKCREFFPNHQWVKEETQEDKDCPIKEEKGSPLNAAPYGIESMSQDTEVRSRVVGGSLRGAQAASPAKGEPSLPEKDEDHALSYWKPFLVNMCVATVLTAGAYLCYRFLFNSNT

[11] = system: Mus musculus; assay: Antihyperglycemic activity in db/db mouse assessed as reduction in triglyceride level at 3 mg/kg, po qd for 15 days; type: functional; set-up: scale not given: the % may be the effect or the level left; summary of the method: as §3
[12] = system: Rattus norvegicus; assay: Antihyperglycemic activity in albino Wistar rat assessed as inhibition of postprandial hyperglycemia at 100 mg/kg, po dosed 30 mins before sucrose load and measured 30 to 120 mins post sucrose injection by glucometry; type: functional
Summary of the method: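 Normal albino rats given an oral sucrose load, with a single oral dose of 100 mg/kg b.wt. Blood glucose profile followed after the load, and glucose AUC taken over 0–2 h. Percent inhibition of the postprandial rise in blood glucose calculated against control. Mean % change in 5 animals per group.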

[13] = molecular target: T1, Tyrosine-protein phosphatase non-receptor type 1 (Rattus norvegicus); assay: Inhibition of PTP1B in rat L6 cells assessed as increase in insulin-stimulated Akt Ser473 phosphorylation at 10 to 25 uM pre-incubated for 16 hrs before insulin stimulation for 10 mins by Western blot method; type: cell-based; summary of the method: as §4
[14] = molecular target: T1, Tyrosine-protein phosphatase non-receptor type 1 (Rattus norvegicus); assay: Inhibition of PTP1B in rat L6 cells assessed as increase in insulin-stimulated IRS1 tyrosine phosphorylation pre-incubated for 16 hrs before insulin stimulation for 10 mins by Western blot method; type: cell-based; summary of the method: as §4
[15] = system: Mus musculus; assay: Antihyperglycemic activity in db/db mouse assessed as reduction in cholesterol level at 3 mg/kg, po qd for 15 days; type: functional; set-up: scale not given: the % may be the effect or the level left; summary of the method: as §3
[16] = system: Mus musculus; assay: Antihyperglycemic activity in db/db mouse assessed as improvement on glucose tolerance by measuring blood glucose AUC level at 3 to 30 mg/kg, po qd for 15 days by oral glucose tolerance test; type: functional, organism-based; summary of the method: as §1
[17] = system: L6; assay: Cytotoxicity in rat L6 cells assessed as reduction in cell viability at 1 to 50 uM by MTT assay; type: cell-based; details: l6, 50 µM
[18] = system: Mus musculus; assay: Antihyperglycemic activity in db/db mouse assessed as reduction in fasting blood glucose level at 3 to 30 mg/kg, po qd for 15 days; type: functional, organism-based; summary of the method: as §3
[19] = system: Mus musculus; assay: Antihyperglycemic activity in db/db mouse assessed as reduction in fasting blood glucose level at 10 mg/kg, po qd for 15 days; type: functional; set-up: scale not given: the % may be the effect or the level left; summary of the method: as §3
[20] = system: Mus musculus; assay: Antihyperglycemic activity in db/db mouse assessed as increase in HDL-C level at 3 mg/kg, po qd for 15 days; type: functional; summary of the method: as §3
[21] = system: Mus musculus; assay: Antihyperglycemic activity in db/db mouse assessed as reduction in insulin level at 10 mg/kg, po qd for 15 days; type: functional; set-up: scale not given: the % may be the effect or the level left; summary of the method: as §3

In the case of COC(=O)c1c(SC)cc(-c2ccc(C)cc2)c2c1-c1cn(-c3ccccc3)nc1CC2, the Activity [1] is reported as “Dose-dependent effect”, the Activity [2] is reported as “Non-Toxic” and the Activity [3] is reported as 13.9%. The Activity [4] was “Active”, the Activity [5] was 18.2% and the inhibition [6] was “Active”. The “fold change (FC)” value [7] was 2, the Activity [8] was “Dose-dependent effect” and the Activity [9] was “Active”. The inhibition [10] was “Dose-dependent effect”, the Activity [11] was 8.98% and the inhibition in vivo at 100 mg/kg [12] was 35.8%. For the same molecule, the inhibition [13] was “Active”, the inhibition [14] was “Dose-dependent effect” and the Activity [15] was 11.5%. The Activity [16] was “Dose-dependent effect”, the Activity [17] was “Non-Toxic” and the Activity [18] was “Dose-dependent effect”. The Activity [19] was 14.1%, the Activity [20] was 6.27% and the Activity [21] was 17.7%.
